Experimental data published in ChEMBL document CHEMBL5365542, “Difluoromethyl-1,3,4-oxadiazoles Are Selective, Mechanism-Based, and Essentially Irreversible Inhibitors of Histone Deacetylase 6” (J Med Chem, 2023).
Active and inactive are the calls of the source.

Key:
[1] = target: T1, Protein deacetylase HDAC6 (Homo sapiens) (UniProt Q9UBN7); assay: Irreversible inhibition of N-terminal GST tagged human recombinant HDAC6 (1 to 1215 residues) expressed in Sf9 insect cells using Z-Lys(Ac)-AMC as fluorogenic substrate at 2.5 uM preincubated for 1 hr followed by 100-fold dilution and substrate addition measured every 0.5 mins for 60 mins by microplate reader analysis
T1 sequence (whole entry): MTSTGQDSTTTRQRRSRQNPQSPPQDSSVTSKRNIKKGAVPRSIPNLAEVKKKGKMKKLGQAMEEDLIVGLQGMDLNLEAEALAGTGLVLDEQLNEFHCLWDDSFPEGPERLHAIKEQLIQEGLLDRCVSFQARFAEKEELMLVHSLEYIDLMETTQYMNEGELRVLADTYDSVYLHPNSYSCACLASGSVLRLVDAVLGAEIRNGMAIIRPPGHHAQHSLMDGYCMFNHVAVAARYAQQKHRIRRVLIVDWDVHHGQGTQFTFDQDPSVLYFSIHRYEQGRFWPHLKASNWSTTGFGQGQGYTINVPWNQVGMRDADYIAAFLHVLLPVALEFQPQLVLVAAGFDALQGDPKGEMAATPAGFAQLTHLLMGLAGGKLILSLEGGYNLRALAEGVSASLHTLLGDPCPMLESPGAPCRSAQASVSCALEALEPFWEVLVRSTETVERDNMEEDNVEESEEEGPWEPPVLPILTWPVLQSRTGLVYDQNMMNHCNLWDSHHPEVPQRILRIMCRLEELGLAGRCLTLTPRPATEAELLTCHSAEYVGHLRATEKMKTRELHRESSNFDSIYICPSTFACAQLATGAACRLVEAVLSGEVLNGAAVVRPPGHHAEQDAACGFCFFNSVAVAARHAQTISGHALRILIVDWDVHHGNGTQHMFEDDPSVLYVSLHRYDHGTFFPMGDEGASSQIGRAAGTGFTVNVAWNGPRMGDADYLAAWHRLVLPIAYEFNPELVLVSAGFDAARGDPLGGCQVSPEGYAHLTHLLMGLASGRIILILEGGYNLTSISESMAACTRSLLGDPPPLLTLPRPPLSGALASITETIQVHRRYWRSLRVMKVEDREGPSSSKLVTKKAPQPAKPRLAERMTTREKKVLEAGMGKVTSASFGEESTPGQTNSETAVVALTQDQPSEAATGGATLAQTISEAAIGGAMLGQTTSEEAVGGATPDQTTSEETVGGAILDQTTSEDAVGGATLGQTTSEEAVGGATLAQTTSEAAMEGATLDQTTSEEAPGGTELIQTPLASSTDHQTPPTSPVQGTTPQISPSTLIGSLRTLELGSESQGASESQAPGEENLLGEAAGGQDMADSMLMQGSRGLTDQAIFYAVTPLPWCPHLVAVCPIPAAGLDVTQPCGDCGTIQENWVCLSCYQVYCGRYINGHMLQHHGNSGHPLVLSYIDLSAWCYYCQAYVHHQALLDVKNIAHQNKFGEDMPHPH
In short: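 It was then diluted 100-fold in buffer or in inhibitor at the original concentration. Finals were 220 pg/μL enzyme, 93 μM ZMAL and 20 ng/μL trypsin. AMC release was read every 0.5 min for 60 min at 37 °C; triplicates.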

[2] = target: T2, Histone deacetylase 6 (Danio rerio) (UniProt F8W4B7); assay: Irreversible inhibition of Danio rerio HDAC6 using RHKK(Ac)-AMC as fluorogenic substrate at 100 uM preincubated for 1 hr followed by dialysis for 21 hrs and substrate addition for 30 mins by microplate reader analysis; details: Sf9
T2 sequence (whole entry): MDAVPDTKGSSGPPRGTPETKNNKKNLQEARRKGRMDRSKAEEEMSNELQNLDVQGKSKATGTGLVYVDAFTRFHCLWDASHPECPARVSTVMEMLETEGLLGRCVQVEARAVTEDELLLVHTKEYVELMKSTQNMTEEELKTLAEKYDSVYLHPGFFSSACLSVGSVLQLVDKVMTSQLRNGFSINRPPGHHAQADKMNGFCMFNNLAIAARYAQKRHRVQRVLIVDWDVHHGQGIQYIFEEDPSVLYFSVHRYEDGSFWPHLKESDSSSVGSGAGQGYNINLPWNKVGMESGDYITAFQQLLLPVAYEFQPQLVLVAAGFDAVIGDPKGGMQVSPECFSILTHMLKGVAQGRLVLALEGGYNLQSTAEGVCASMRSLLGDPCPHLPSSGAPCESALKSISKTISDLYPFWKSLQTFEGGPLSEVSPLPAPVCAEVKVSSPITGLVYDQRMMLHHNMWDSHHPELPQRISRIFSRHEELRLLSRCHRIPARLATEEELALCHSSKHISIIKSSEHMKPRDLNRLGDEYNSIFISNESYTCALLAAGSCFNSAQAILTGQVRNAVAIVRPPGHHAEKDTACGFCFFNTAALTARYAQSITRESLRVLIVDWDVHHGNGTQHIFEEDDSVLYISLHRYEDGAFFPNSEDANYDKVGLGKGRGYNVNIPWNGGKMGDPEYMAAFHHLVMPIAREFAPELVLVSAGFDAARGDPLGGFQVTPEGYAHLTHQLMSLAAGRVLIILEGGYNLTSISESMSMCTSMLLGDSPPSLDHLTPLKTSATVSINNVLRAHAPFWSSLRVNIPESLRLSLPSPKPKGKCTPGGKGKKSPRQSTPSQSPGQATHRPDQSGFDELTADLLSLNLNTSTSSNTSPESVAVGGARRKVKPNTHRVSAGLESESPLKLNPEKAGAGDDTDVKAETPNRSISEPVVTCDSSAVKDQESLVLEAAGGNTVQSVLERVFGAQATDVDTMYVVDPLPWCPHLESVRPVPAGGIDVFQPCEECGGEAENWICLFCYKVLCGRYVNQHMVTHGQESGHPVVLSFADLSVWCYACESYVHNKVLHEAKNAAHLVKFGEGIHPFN
In short: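 zCD2 at 1 μM was incubated with 100 μM inhibitor for 1 h, then dialysed at 4 °C against HEPES pH 7.5 buffer with 0.25% DMSO, overnight, sampled at 6 and 21 h. Each sample was mixed with 250 μM RHKK(Ac)-AMC (pre-mix level) for 30 min. Trypsin/TSA developer was then added and fluorescence read at ex 360/em 460. Triplicates.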

[3] = target: T1, Protein deacetylase HDAC6 (Homo sapiens); assay: Binding affinity to N-terminal GST tagged human recombinant HDAC6 (1 to 1215 residues) expressed in Sf9 insect cells using Z-Lys(Ac)-AMC as fluorogenic substrate assessed as induced-fit mechanism by measuring hyperbolic relationship between Kobs and inhibitor concentration measured every 0.5 mins for 45 mins
In short: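 Finals were 220 pg/μL enzyme, 93.0 μM ZMAL (5× KM; KM 19.27 μM) and 20 ng/μL trypsin. AMC read continuously (ex 360/em 460) at 37 °C. Curves fitted for kobs, then kobs vs [I] fitted; triplicates.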

FC(F)c1nnc(-c2cnc(NCc3ccccc3)nc2)o1
active: inhibition [1] | inhibition [2] | Activity [3]
